Laboratory results from ChEMBL document CHEMBL3864163, “I. Discovery of a novel series of CXCR3 antagonists. Multiparametric optimization of N,N-disubstituted benzylamines” (Bioorg Med Chem Lett, 2016).

How the values were obtained:
[1] = Absolute oral bioavailability in Balb/c mouse at 10 mg/kg; format: ADME, organism-based; settings: in vivo
In short: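 Male Balb/c mice dosed once orally at 10 mg/kg and once intravenously at 3 mg/kg. Either 4 animals per route were profiled individually, or sparse sampling used 24 mice with 3 per time point for mean profiles. Absolute oral bioavailability was derived from the two routes.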

[2] = Apparent permeability across human Caco2 cells after 2 hrs by LC-MS method; format: ADME, cell-based; settings: Caco-2
In short: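 Caco-2 monolayers checked for integrity, then dosed alongside high- and low-permeability controls. Apical and basal samples taken at 2 h. Four transport conditions: A-B at pH 6.5/7.4 (0% or 0.5% BSA apical, 5% BSA basal), and A-B and B-A at pH 7.4/7.4 (0.5% BSA both sides). Compound quantified by LC/MS. Rapid transport defined as Papp >20 nm/s.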

[3] = Metabolic stability in human liver microsomes assessed as parent compound remaining in presence of NADPH by LC-MS/MS method; format: ADME
In short: (§1)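 Compound incubated with liver microsomes (human or mouse) plus NADPH at 37 °C. Loss of parent was followed by LC-MS-MS and reported as percent. Stability bands: low <40%, medium 40–60%, high >60%.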

[4] = Metabolic stability in mouse liver microsomes assessed as parent compound remaining in presence of NADPH by LC-MS/MS method; format: ADME; in short: as §1
[5] = Intrinsic clearance in human hepatocytes assessed per 10^6 cells at 5 uM; format: ADME, cell-based, Hepatocyte
[6] = target: T1, Alpha-1A adrenergic receptor (Homo sapiens) (UniProt P35348); assay: Displacement of [3H]prazosin from recombinant human alpha 1A adrenergic receptor expressed in CHO cells at 10 uM after 60 mins by scintillation counting method relative to control; format: cell-based
T1 sequence (whole entry): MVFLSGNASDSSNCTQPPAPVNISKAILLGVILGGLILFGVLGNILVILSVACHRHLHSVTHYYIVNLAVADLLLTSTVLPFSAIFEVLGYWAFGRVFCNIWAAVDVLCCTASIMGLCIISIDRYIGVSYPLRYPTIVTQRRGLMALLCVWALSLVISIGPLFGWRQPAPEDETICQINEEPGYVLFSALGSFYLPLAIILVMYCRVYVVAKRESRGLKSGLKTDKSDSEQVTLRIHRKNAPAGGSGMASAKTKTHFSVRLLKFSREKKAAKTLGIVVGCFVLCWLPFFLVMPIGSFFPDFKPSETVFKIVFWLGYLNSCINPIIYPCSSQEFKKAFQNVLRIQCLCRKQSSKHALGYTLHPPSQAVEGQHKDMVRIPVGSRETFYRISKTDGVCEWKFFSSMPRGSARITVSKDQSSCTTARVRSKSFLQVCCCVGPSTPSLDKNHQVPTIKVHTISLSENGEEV

[7] = target: Mu-type opioid receptor (Homo sapiens) (UniProt P35372); assay: Displacement of [3H]DAMGO from recombinant human mu opioid receptor expressed in HEK293 cells at 10 uM after 60 mins by scintillation counting method relative to control; format: cell-based
[8] = target: T2, Muscarinic acetylcholine receptor M2 (Homo sapiens) (UniProt P08172); assay: Displacement of [3H]AF-DX384 from recombinant human muscarinic M2 receptor expressed in CHO cells at 10 uM after 60 mins by scintillation counting method relative to control; format: cell-based
T2 sequence (whole entry): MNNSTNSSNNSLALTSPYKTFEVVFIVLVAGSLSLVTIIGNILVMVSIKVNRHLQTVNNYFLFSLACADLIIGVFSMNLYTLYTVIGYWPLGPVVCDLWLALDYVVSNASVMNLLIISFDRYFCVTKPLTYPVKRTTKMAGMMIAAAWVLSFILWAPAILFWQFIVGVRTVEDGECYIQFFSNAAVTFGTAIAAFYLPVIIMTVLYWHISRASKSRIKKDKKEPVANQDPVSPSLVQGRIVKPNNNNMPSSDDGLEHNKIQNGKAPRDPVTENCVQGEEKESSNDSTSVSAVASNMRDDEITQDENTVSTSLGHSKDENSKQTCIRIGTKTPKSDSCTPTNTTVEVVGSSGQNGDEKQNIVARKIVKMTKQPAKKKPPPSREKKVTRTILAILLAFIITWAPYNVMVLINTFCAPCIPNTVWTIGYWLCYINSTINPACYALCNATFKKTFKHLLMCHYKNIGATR

[9] = target: T3, C-X-C chemokine receptor type 3 (Homo sapiens, UniProt P49682); assay: Displacement of [125I]-CXCL10 from human recombinant CXCR3 transfected in Flp-In-CHO cell membranes after 60 mins by gamma counting method
T3 sequence (P49682 whole entry): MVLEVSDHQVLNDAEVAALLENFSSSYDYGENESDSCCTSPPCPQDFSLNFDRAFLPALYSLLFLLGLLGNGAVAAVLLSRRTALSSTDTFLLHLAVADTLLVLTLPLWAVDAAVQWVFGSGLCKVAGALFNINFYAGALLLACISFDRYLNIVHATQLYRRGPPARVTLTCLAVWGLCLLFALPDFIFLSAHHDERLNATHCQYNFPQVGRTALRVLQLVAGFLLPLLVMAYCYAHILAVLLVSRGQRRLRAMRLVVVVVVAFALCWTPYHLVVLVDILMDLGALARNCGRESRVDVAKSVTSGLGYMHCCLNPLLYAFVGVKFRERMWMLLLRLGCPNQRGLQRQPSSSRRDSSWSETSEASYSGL

[10] = target: T4, C-X-C chemokine receptor type 3 (Homo sapiens) (UniProt P49682); assay: Displacement of [125I]-CXCL10 from human recombinant CXCR3 transfected in Flp-In-CHO cell membranes at 10 uM after 60 mins by gamma counting method relative to control
T4 sequence (whole entry): T3 sequence (P49682 whole entry)

Sequence of Mu-type opioid receptor (Homo sapiens) (P35372 whole entry): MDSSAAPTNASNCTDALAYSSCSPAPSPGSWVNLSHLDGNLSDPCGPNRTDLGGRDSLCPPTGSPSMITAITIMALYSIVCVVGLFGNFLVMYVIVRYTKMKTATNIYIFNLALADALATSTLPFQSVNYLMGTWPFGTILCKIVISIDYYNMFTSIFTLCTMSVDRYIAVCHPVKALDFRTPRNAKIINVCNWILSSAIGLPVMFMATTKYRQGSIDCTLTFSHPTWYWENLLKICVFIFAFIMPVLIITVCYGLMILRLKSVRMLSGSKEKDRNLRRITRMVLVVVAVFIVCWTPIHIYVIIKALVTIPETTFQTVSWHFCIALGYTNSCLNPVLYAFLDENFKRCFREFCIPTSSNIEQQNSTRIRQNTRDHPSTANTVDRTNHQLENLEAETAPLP

Structure (SMILES) | bioavailability [1] [%] | Papp at 2 h [2] [×10⁻⁶ cm/s] | Stability [3] [%] | Stability [4] [%] | CLH [5] [mL/h] | inhibition [6] [%] | inhibition [7] [%] | inhibition [8] [%] | IC50 [9] [nM] | inhibition [10] [%]
COc1cc(CN(C[C@H]2CC[C@H](C(=O)O)CC2)[C@@H](C)c2ccc(Cl)cc2)ccc1OCCn1c(=O)ccn(C)c1=O | 26.7 | 8.01 | 62 | 76 | 0.159 |  |  |  |  | 
COc1cc(CN(C[C@H]2CC[C@H](C(=O)O)CC2)C2CCc3cc(Cl)ccc32)ccc1OCCN1C(=O)CCC1=O (stereo partly drawn) |  | 8.98 | 66 | 78 |  | 52 | 63 to 64 | 0 | 24 | 
COc1cc(CN(C[C@H]2CC[C@H](C(=O)O)CC2)[C@@H](C)c2ccc(Cl)cc2)ccc1OCCN1C(=O)CCC1=O | 13.3 | 5.28 | 91 | 91 |  |  | 74 |  |  | 
COc1cc(CN(C[C@H]2CC[C@H](C(=O)O)CC2)[C@H]2CCc3c2ccc(Cl)c3F)ccc1OCCN1C(=O)CCC1=O | 47 | 2.97 | 73 | 81 | 0.031 |  |  | 16 |  | 
COc1cc(CN(C)C(C)c2ccc3c(c2)CCO3)cc(OCCCN2C(=O)CCC2=O)c1 (stereo not drawn) |  |  |  |  |  |  |  |  |  | 15
Cc1cc(CN(C[C@H]2CC[C@H](C(=O)O)CC2)[C@@H](C)c2ccc(Cl)cc2)ccc1OCCN1C(=O)CN(C)C1=O | 63.3 | 15.7 | 63 | 100 | 0.234 |  |  |  | 99 | 
COc1cc(CN(C)C(C)c2ccc3c(c2)CCO3)ccc1OCCCN1C(=O)CCC1=O (stereo not drawn) |  |  |  |  |  |  |  |  |  | 39
Cc1cc(CN(C[C@H]2CC[C@H](C(=O)O)CC2)C(C)c2ccc3c(c2)CCO3)ccc1OCCN1C(=O)CCC1=O (stereo partly drawn) | 4.1 | 2.22 | 70 | 87 |  |  | 78 | 99 |  | 
COc1ccc(CN(C)C(C)c2ccc3c(c2)CCO3)cc1OCCN1C(=O)CCC1=O (stereo not drawn) |  |  |  |  |  |  |  |  |  | 18
COc1cc(CN(C[C@H]2CC[C@H](C(=O)O)CC2)C(C)c2ccc3c(c2)CCO3)ccc1OCCN1C(=O)CSC1=O (stereo partly drawn) |  | 2.93 | 73 | 73 |  |  | 94 | 72 |  | 
